According to ChEMBL document CHEMBL4725280, “Structural studies of triazole inhibitors with promising inhibitor effects against antibiotic resistance metallo-β-lactamases” (Bioorg Med Chem, 2020):
≈ marks a conversion by molar mass, not a printed value. Calls of active or inactive are those of the source. The calls are words filed in the database; no cut-off is given here.

Key:
Beta-lactamase VIM-2 = Beta-lactamase VIM-2 (Pseudomonas aeruginosa, UniProt Q9K2N0); assay: Inhibition of beta lactamase VIM-2 in Pseudomonas aeruginosa 3015473 in presence of nitrocefin as reporter substrate measured after 5 mins by microplate spectrophotometry analysis
In short: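 Purified VIM-2 at 1 nM in 50 mM HEPES pH 7.2 with 100 µM ZnCl2 and 400 µg/ml BSA, preincubated with inhibitor (sixteen concentrations, 0–250 µM) for 5 min at 25 °C. Then 100 µM nitrocefin was added and absorbance was followed at 482 nm. Points were run in triplicate, and IC50 was taken from initial velocities by log[inhibitor]–response fitting.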

GIM-1 protein = GIM-1 protein (Pseudomonas aeruginosa, UniProt Q704V1); assay: Inhibition of beta lactamase GIM-1 in Pseudomonas aeruginosa in presence of nitrocefin as reporter substrate measured after 5 mins by microplate spectrophotometry analysis
In short: (§1)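 Purified recombinant enzyme (1 nM GIM-1 or NDM-1) in 50 mM HEPES pH 7.2, 100 µM ZnCl2, 400 µg/ml BSA, preincubated with inhibitor at 16 concentrations (0–250 µM) for 5 min at 25 °C. Reporter substrate added at 100 µM: nitrocefin for GIM-1 (A482), imipenem for NDM-1 (A300). Triplicates; IC50 from initial velocities by log[inhibitor]–response fit.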

[1] = target: Beta-lactamase VIM-2 (Pseudomonas aeruginosa) (UniProt Q9K2N0); assay: (§2) Inhibition of Pseudomonas aeruginosa 3015473 beta lactamase VIM-2 transfected in negative Escherichia coli SNO3 cells assessed as substrate hydrolysis using nitrocefin as substrate at 250 uM incubated for 20 mins measured every 1 mins for 3 hrs by cell-based microplate spectrophotometry analysis relative to control
In short: (§3)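 E. coli SNO3 (β-lactamase-negative) carrying pET26b(+) with blaVIM-2, blaGIM-1 or blaNDM-1; overnight culture adjusted to OD600 1 in LB, inhibitor 250 µM final, IPTG 0.8 mM final, 37 °C 20 min with shaking to induce. Nitrocefin added (1.6 mM final, in 50 mM HEPES pH 7.2, 100 µM ZnCl2), A482 read each minute for 3 h; duplicates.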

[2] = target: GIM-1 protein (Pseudomonas aeruginosa) (UniProt Q704V1); assay: as §2, with “aeruginosa” for “aeruginosa 3015473”, “GIM-1” for “VIM-2”; in short: as §3
Klebsiella pneumoniae = assay: as §2, with “Klebsiella pneumonia” for “Pseudomonas aeruginosa 3015473”, “NDM1” for “VIM-2”; in short: as §3
[3] = Inhibition of beta lactamase NDM1 in Klebsiella pneumoniae in presence of imipenem as reporter substrate measured after 5 mins by microplate spectrophotometry analysis; in short: as §1
[4] = target: Beta-lactamase VIM-2 (Pseudomonas aeruginosa) (UniProt Q9K2N0); assay: Synergistic Inhibition of beta lactamase VIM-2 in Pseudomonas aeruginosa K34-7 assessed colony formation by visual inspection in presence of 50 microM 2,5-Dichloro-N-((4-((cyclohexylamino)methyl)-1H-1,2,3-triazol-5-yl)methyl)benzenesulfonamide incubated for 20 hrs by two-fold dilution method
In short: (§4)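 Broth microdilution in Mueller Hinton broth against clinical isolates (P. aeruginosa VIM-2, K. pneumoniae NDM-1, E. coli VIM-29). Meropenem 2-fold series 256–0.0625 µg/mL, with inhibitor at 50 or 125 µM final; 5% DMSO control. Inoculum from 0.5 McFarland suspension in 0.85% NaCl diluted in MH broth, CFU checked on MH agar. 37 °C for 20 h; MIC read visually.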

[5] = target: Metallo-beta-lactamase type 2 (Klebsiella pneumoniae) (UniProt C7C422); assay: Synergistic Inhibition of beta lactamase NDM1 in Klebsiella pneumoniae K66-45 assessed colony formation by visual inspection in presence of 50 microM 2,5-Dichloro-N-((4-((cyclohexylamino)methyl)-1H-1,2,3-triazol-5-yl)methyl)benzenesulfonamide incubated for 20 hrs by two-fold dilution method; in short: as §4
Escherichia coli [6] = assay: Synergistic Inhibition of beta lactamase VIM-29 in Escherichia coli 50639799 assessed colony formation by visual inspection in presence of 50 microM 2,5-Dichloro-N-((4-((cyclohexylamino)methyl)-1H-1,2,3-triazol-5-yl)methyl)benzenesulfonamide incubated for 20 hrs by two-fold dilution method; in short: as §4
[7] = target: Beta-lactamase VIM-2 (Pseudomonas aeruginosa) (UniProt Q9K2N0); assay: Inhibition of beta lactamase VIM-2 in Pseudomonas aeruginosa K34-7 assessed colony formation by visual inspection incubated for 20 hrs by two-fold dilution method; in short: as §4
[8] = target: Metallo-beta-lactamase type 2 (Klebsiella pneumoniae) (UniProt C7C422); assay: Inhibition of beta lactamase NDM1 in Klebsiella pneumoniae K66-45 assessed colony formation by visual inspection incubated for 20 hrs by two-fold dilution method; in short: as §4
Escherichia coli [9] = assay: Inhibition of beta lactamase VIM-29 in Escherichia coli 50639799 assessed colony formation by visual inspection incubated for 20 hrs by two-fold dilution method; in short: as §4
[10] = target: Beta-lactamase VIM-2 (Pseudomonas aeruginosa) (UniProt Q9K2N0); assay: Synergistic Inhibition of beta lactamase VIM-2 in Pseudomonas aeruginosa K34-7 assessed colony formation by visual inspection in presence of 50 microM (5-((4-iodophenylsulfonamido)methyl)-1H-1,2,3-triazol-4-yl)methyl acetate incubated for 20 hrs by two-fold dilution method; in short: as §4
[11] = target: Metallo-beta-lactamase type 2 (Klebsiella pneumoniae) (UniProt C7C422); assay: Synergistic Inhibition of beta lactamase NDM1 in Klebsiella pneumoniae K66-45 assessed colony formation by visual inspection in presence of 125 microM N-((4-((cyclohexylamino)methyl)-1H-1,2,3-triazol-5-yl)methyl)-4-iodobenzenesulfonamide incubated for 20 hrs by two-fold dilution method; in short: as §4
[12] = target: Beta-lactamase VIM-2 (Pseudomonas aeruginosa) (UniProt Q9K2N0); assay: Synergistic Inhibition of beta lactamase VIM-2 in Pseudomonas aeruginosa K34-7 assessed colony formation by visual inspection in presence of 125 microM N-((4-((cyclohexylamino)methyl)-1H-1,2,3-triazol-5-yl)methyl)-4-iodobenzenesulfonamide incubated for 20 hrs by two-fold dilution method; in short: as §4
[13] = target: Metallo-beta-lactamase type 2 (Klebsiella pneumoniae) (UniProt C7C422); assay: Synergistic Inhibition of beta lactamase NDM1 in Klebsiella pneumoniae K66-45 assessed colony formation by visual inspection in presence of 125 microM N-((4-((adamantylamino)methyl)-1H-1,2,3-triazol-5-yl)methyl)-4-iodobenzenesulfonamide incubated for 20 hrs by two-fold dilution method; in short: as §4
[14] = target: Beta-lactamase VIM-2 (Pseudomonas aeruginosa) (UniProt Q9K2N0); assay: Synergistic Inhibition of beta lactamase VIM-2 in Pseudomonas aeruginosa K34-7 assessed colony formation by visual inspection in presence of 125 microM N-((4-((adamantylamino)methyl)-1H-1,2,3-triazol-5-yl)methyl)-4-iodobenzenesulfonamide incubated for 20 hrs by two-fold dilution method; in short: as §4
[15] = target: Metallo-beta-lactamase type 2 (Klebsiella pneumoniae) (UniProt C7C422); assay: Synergistic Inhibition of beta lactamase NDM1 in Klebsiella pneumoniae K66-45 assessed colony formation by visual inspection in presence of 50 microM (5-((4-iodophenylsulfonamido)methyl)-1H-1,2,3-triazol-4-yl)methyl acetate incubated for 20 hrs by two-fold dilution method; in short: as §4
Escherichia coli [16] = assay: Synergistic Inhibition of beta lactamase VIM-29 in Escherichia coli 50639799 assessed colony formation by visual inspection in presence of 50 microM (5-((4-iodophenylsulfonamido)methyl)-1H-1,2,3-triazol-4-yl)methyl acetate incubated for 20 hrs by two-fold dilution method; in short: as §4

GIM-1 protein, sequence (Q704V1 whole entry): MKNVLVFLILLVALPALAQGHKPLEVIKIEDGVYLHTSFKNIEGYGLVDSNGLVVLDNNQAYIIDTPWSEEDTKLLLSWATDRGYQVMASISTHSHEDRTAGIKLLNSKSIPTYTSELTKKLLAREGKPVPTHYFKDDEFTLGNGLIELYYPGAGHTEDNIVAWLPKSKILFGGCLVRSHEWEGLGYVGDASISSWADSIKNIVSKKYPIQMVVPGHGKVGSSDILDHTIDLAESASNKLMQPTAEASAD
GIM-1 protein (Pseudomonas aeruginosa), sequence (Q704V1 as listed by the source): as the sequence (Q704V1 whole entry) above
Metallo-beta-lactamase type 2 (Klebsiella pneumoniae), sequence (C7C422 whole entry): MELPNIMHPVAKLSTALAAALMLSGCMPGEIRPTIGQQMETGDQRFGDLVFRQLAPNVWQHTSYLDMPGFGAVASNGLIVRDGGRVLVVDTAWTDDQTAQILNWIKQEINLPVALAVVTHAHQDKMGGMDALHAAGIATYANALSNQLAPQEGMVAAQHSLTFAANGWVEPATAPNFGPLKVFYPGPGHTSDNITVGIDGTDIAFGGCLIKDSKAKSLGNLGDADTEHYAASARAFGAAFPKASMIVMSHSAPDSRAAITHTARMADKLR

Structure (SMILES)	IC50 (Beta-lactamase VIM-2; read-out: IC50) [µM]	IC50 (GIM-1 protein; read-out: IC50) [µM]	inhibition [1]	inhibition [2]	inhibition (Klebsiella pneumoniae)	IC50 ([3]; read-out: IC50) [µM]	also measured
O=S(=O)(NCc1[nH]nnc1CNC12CC3CC(CC(C3)C1)C2)c1ccc(I)cc1	0.16	18	96%	22%	17%	–	–
NCc1nn[nH]c1CNS(=O)(=O)c1ccccc1	23	–	29%	inactive	inactive	–	IC50 (GIM-1 protein): Not Active; IC50 [3]: Not Active
Cc1ccc(S(=O)(=O)NCc2[nH]nnc2CNC23CC4CC(CC(C4)C2)C3)cc1	2.3	83	84%	inactive	inactive	–	–
CC(C)OCc1nn[nH]c1CNS(=O)(=O)c1ccc(I)cc1	0.53	193	85%	11%	inactive	–	IC50 [3]: Not Active
Cc1ccc(S(=O)(=O)NCc2[nH]nnc2CNC2CCCCC2)cc1	1.5	–	82%	2.3%	inactive	144	IC50 (GIM-1 protein): Not Active
O=S(=O)(NCc1[nH]nnc1CNC1CCCCC1)c1cc(Cl)ccc1Cl	0.23	–	94%	7%	inactive	98	IC50 (GIM-1 protein): Not Active
O=S(=O)(NCc1[nH]nnc1CNC12CC3CC(CC(C3)C1)C2)c1cc(Cl)ccc1Cl	0.12	–	inactive	21%	inactive	–	IC50 (GIM-1 protein): Nd(Insoluble)
COCc1nn[nH]c1CNS(=O)(=O)c1ccc(I)cc1	15	169	51%	11%	inactive	–	IC50 [3]: Not Active
O=S(=O)(NCc1[nH]nnc1CNC(c1ccccc1)(c1ccccc1)c1ccccc1)c1ccc(I)cc1	> 250	353	19%	3%	inactive	81	–
CC(=O)OCc1nn[nH]c1CNS(=O)(=O)c1ccc(I)cc1	23	48	–	–	–	231	–
COc1ccc(CSCc2nn[nH]c2CNS(=O)(=O)c2ccc(I)cc2)cc1	21	227	45%	33%	34%	–	–
O=S(=O)(NCc1[nH]nnc1CNC1CCCCC1)c1ccc(I)cc1	0.067	69	95%	3%	inactive	148	–
O=S(=O)(NCc1[nH]nnc1CNCc1ccccc1)c1ccc(I)cc1	–	–	–	–	–	–	IC50 (Beta-lactamase VIM-2): Nd(Insoluble)
C[C@@H](O)[C@H]1C(=O)N2C(C(=O)O)=C(S[C@@H]3CN[C@H](C(=O)N(C)C)C3)[C@H](C)[C@H]12	–	–	–	–	–	–	MIC [4]: 8 µg/mL; MIC [5]: 32 µg/mL; MIC (Escherichia coli [6]): 16 µg/mL; MIC [7]: 64 µg/mL (≈ 167 µM); MIC [8]: 32 µg/mL (≈ 83.4 µM); MIC (Escherichia coli [9]): 16 µg/mL (≈ 41.7 µM); MIC [10]: 1 µg/mL; MIC [11]: 64 µg/mL; MIC [12]: 8 µg/mL; MIC [13]: 32 µg/mL; MIC [14]: 16 µg/mL; MIC [15]: 64 µg/mL; MIC (Escherichia coli [16]): 1 µg/mL
Cc1ccc(S(=O)(=O)NCc2[nH]nnc2COC(C)(C)C)cc1	7.2	128	60%	4.5%	inactive	142	–
